Measurements as given in ChEMBL document CHEMBL1145249, “A potent and selective nonpeptide antagonist of the melanocortin-4 receptor induces food intake in satiated mice” (Bioorg Med Chem Lett, 2005).

What was measured:
Melanocortin receptor 4 [1] = target: T1, Melanocortin receptor 4 (Homo sapiens, UniProt P32245); test: Intrinsic activity towards human alpha-MSH stimulated cAMP level in HEK293 cells
Melanocortin receptor 3 = Melanocortin receptor 3 (Homo sapiens, UniProt P41968); test: Binding affinity for melanocortin-3 receptor transfected in HEK 293 cells using [125I]NDP-MSH as radioligand; assay type: cell-based, HEK293
Procedure, shortened: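 Competition binding at human MC3 or MC4 receptor stably transfected into HEK293 cells, displacing [125I]-NDP-MSH radioligand; Ki reported; values averaged from three or more independent measurements.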

[2] = target: T2, Melanocyte-stimulating hormone receptor (Homo sapiens, UniProt Q01726); test: Percent inhibition of human melanocortin 1 receptor at 10 uM concentration
Target sequence in this assay (Q01726 whole entry, looked up): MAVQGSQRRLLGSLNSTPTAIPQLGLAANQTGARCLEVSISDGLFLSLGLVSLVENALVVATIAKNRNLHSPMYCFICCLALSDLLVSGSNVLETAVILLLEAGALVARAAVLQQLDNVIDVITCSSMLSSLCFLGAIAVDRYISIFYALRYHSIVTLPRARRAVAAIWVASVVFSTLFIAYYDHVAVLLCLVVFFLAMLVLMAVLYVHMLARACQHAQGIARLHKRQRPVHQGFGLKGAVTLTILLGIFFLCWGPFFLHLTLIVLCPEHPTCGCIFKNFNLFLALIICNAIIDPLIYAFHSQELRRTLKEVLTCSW

Melanocortin receptor 5 = Melanocortin receptor 5 (Homo sapiens, UniProt P33032); test: Binding affinity at melanocortin-5 receptor stably transfected in HEK 293 cells using [125I]NDP-MSH as radiolabeled; assay type: cell-based, HEK293
Procedure, shortened: (§1)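 Competition binding at human MC1 or MC5 receptor stably expressed in HEK293 cells, with [125I]-NDP-MSH as the displaced radioligand; Ki determined.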

Melanocortin receptor 4 [3] = target: T1, Melanocortin receptor 4; test: Binding affinity for melanocortin-4 receptor transfected in HEK 293 cells using [125I]NDP-MSH as radioligand; assay type: cell-based, HEK293
Melanocortin receptor 4 [4] = target: T1, Melanocortin receptor 4; test: Intrinsic activity towards human alpha-MSH stimulated cAMP level in HEK293 cells by 10 uM compound
[5] = target: T2, Melanocyte-stimulating hormone receptor; test: Binding affinity at melanocortin-1 receptor stably transfected in HEK 293 cells using [125I]NDP-MSH as radiolabeled; assay type: cell-based, HEK293
Procedure, shortened: as §1
Target sequence in this assay (Q01726 whole entry): as the sequence (Q01726 whole entry, looked up) above

Melanocortin receptor 5, sequence (P33032 whole entry): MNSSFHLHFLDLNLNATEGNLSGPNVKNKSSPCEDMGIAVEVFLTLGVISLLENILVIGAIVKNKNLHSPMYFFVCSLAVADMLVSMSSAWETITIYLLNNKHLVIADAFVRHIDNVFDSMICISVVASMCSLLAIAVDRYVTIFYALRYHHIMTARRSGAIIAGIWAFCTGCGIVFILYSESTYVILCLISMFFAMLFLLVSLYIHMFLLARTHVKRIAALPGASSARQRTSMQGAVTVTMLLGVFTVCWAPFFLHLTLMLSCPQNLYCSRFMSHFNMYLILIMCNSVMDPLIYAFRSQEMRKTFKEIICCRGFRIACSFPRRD
T1 sequence (P32245 whole entry): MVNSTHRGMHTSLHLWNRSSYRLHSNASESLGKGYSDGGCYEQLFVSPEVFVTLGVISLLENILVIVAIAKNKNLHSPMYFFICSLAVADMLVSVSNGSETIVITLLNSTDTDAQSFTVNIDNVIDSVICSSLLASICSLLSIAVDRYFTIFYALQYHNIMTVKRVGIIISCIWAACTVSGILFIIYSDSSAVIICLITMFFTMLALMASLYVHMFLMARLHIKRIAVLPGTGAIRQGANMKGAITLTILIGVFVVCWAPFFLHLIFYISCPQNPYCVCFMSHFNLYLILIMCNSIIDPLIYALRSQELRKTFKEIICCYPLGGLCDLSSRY
Melanocortin receptor 3, sequence (P41968 whole entry): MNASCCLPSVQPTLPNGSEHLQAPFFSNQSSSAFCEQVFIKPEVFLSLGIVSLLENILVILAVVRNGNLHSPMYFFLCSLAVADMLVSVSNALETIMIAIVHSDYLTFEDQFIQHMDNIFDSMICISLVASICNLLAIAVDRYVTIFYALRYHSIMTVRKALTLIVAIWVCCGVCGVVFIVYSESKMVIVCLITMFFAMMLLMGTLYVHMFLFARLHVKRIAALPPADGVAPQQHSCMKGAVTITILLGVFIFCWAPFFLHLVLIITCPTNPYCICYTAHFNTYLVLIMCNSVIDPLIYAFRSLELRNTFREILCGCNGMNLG

Ki (Melanocortin receptor 3) [nM] | Ki (Melanocortin receptor 4 [3]) [nM] | SMILES | other results
– | – | NCCC(=O)N[C@H](Cc1ccc(Cl)cc1)C(=O)N1CCN(c2ccccc2CNCCc2cccs2)CC1 | IA (Melanocortin receptor 4 [1]): 14%
570 | 2.4 | CC(=O)N[C@H](Cc1ccc(Cl)cc1Cl)C(=O)N1CCN(c2ccccc2CNCCc2cccs2)CC1 | inhibition [2]: 31%; Ki (Melanocortin receptor 5): 730 nM
1000 | 2.4 | CC(C)(C)NC(=O)N[C@H](Cc1ccc(Cl)cc1Cl)C(=O)N1CCN(c2ccccc2CNCCc2cccs2)CC1 | –
– | 23 | CC(C)CN[C@H](Cc1ccc(Cl)cc1Cl)C(=O)N1CCN(c2ccccc2CNCCc2cccs2)CC1 | IA (Melanocortin receptor 4 [4]): < 3%
– | 94 | N[C@H](Cc1ccc(Cl)cc1Cl)C(=O)N1CCN(c2ccccc2CNCCc2cccs2)CC1 | IA (Melanocortin receptor 4 [4]): < 3%
800 | 4.6 | CCOC(=O)N[C@H](Cc1ccc(Cl)cc1Cl)C(=O)N1CCN(c2ccccc2CNCCc2cccs2)CC1 | –
950 | 2 | NCCCC(=O)N[C@H](Cc1ccc(Cl)cc1Cl)C(=O)N1CCN(c2ccccc2CNCCc2cccs2)CC1 | –
– | – | O=C(N[C@H](Cc1ccc(Cl)cc1)C(=O)N1CCN(c2ccccc2CNCCc2cccs2)CC1)C1CCCNC1 (some centres not stated) | IA (Melanocortin receptor 4 [1]): 12%
810 | 5 | COC(=O)N[C@H](Cc1ccc(Cl)cc1Cl)C(=O)N1CCN(c2ccccc2CNCCc2cccs2)CC1 | –
830 | 2.8 | COC(=O)CCC(=O)N[C@H](Cc1ccc(Cl)cc1Cl)C(=O)N1CCN(c2ccccc2CNCCc2cccs2)CC1 | –
– | 31 | O=C([C@@H](Cc1ccc(Cl)cc1Cl)NCc1ccccc1)N1CCN(c2ccccc2CNCCc2cccs2)CC1 | IA (Melanocortin receptor 4 [4]): < 3%
– | 420 | O=C(N[C@H](Cc1cccc2ccccc12)C(=O)N1CCN(c2ccccc2CNCCc2cccs2)CC1)OCc1ccccc1 | –
– | 18 | O=C([C@@H](Cc1ccc(Cl)cc1Cl)NCC1CC1)N1CCN(c2ccccc2CNCCc2cccs2)CC1 | IA (Melanocortin receptor 4 [4]): < 3%
– | 3600 | O=C(N[C@H](Cc1cnc[nH]1)C(=O)N1CCN(c2ccccc2CNCCc2cccs2)CC1)OCc1ccccc1 | –
450 | 1.4 | CC(C)NC(=O)N[C@H](Cc1ccc(Cl)cc1Cl)C(=O)N1CCN(c2ccccc2CNCCc2cccs2)CC1 | –
– | 23 | O=C(N[C@H](Cc1ccc(Cl)cc1Cl)C(=O)N1CCN(c2ccccc2CNCCc2cccs2)CC1)OCc1ccccc1 | –
– | 1100 | O=C(N[C@H](Cc1csc2ccccc12)C(=O)N1CCN(c2ccccc2CNCCc2cccs2)CC1)OCc1ccccc1 | –
580 | 1.3 | O=C(NC1CCCC1)N[C@H](Cc1ccc(Cl)cc1Cl)C(=O)N1CCN(c2ccccc2CNCCc2cccs2)CC1 | –

Ki (Melanocortin receptor 3) [nM] | Ki (Melanocortin receptor 4 [3]) [nM] | SMILES | other results
– | 5 | O=C(NCc1ccccc1F)N[C@H](Cc1ccc(Cl)cc1Cl)C(=O)N1CCN(c2ccccc2CNCCc2cccs2)CC1 | –
560 | 2 | CN(C)C(=O)N[C@H](Cc1ccc(Cl)cc1Cl)C(=O)N1CCN(c2ccccc2CNCCc2cccs2)CC1 | Ki [5]: 6800 nM; Ki (Melanocortin receptor 5): 350 nM
– | 7.9 | COc1ccc2ccccc2c1CCCCN1CCN(CC(c2ccc(F)cc2)N2CCN(C(C)C)CC2)CC1 (configuration not stated) | –
790 | 3.2 | O=C(N[C@H](Cc1ccc(Cl)cc1Cl)C(=O)N1CCN(c2ccccc2CNCCc2cccs2)CC1)OCCF | Ki [5]: 1000 nM; Ki (Melanocortin receptor 5): 560 nM
– | 5700 | O=C(N[C@H](Cc1ccc(O)cc1)C(=O)N1CCN(c2ccccc2CNCCc2cccs2)CC1)OCc1ccccc1 | –
860 | 2.1 | O=C(NC1CC1)N[C@H](Cc1ccc(Cl)cc1Cl)C(=O)N1CCN(c2ccccc2CNCCc2cccs2)CC1 | –
390 | 2.9 | O=C(NCCO)N[C@H](Cc1ccc(Cl)cc1Cl)C(=O)N1CCN(c2ccccc2CNCCc2cccs2)CC1 | inhibition [2]: 8%; Ki (Melanocortin receptor 5): 350 nM
– | 14 | CS(=O)(=O)N[C@H](Cc1ccc(Cl)cc1Cl)C(=O)N1CCN(c2ccccc2CNCCc2cccs2)CC1 | IA (Melanocortin receptor 4 [4]): < 3%
– | > 10000 | O=C(N[C@H](Cc1cscn1)C(=O)N1CCN(c2ccccc2CNCCc2cccs2)CC1)OCc1ccccc1 | –
– | 18 | NCCN[C@H](Cc1ccc(Cl)cc1Cl)C(=O)N1CCN(c2ccccc2CNCCc2cccs2)CC1 | IA (Melanocortin receptor 4 [4]): < 3%
790 | 1.7 | CCNC(=O)N[C@H](Cc1ccc(Cl)cc1Cl)C(=O)N1CCN(c2ccccc2CNCCc2cccs2)CC1 | inhibition [2]: 18%; Ki (Melanocortin receptor 5): 300 nM
670 | 1.5 | O=C(N[C@H](Cc1ccc(Cl)cc1Cl)C(=O)N1CCN(c2ccccc2CNCCc2cccs2)CC1)N1CCCC1 | Ki [5]: 6900 nM; Ki (Melanocortin receptor 5): 160 nM
1600 | 3.1 | O=C(N[C@H](Cc1ccc(Cl)cc1Cl)C(=O)N1CCN(c2ccccc2CNCCc2cccs2)CC1)c1ccccc1 | –
– | 16 | O=C([C@@H](Cc1ccc(Cl)cc1Cl)NCc1nccs1)N1CCN(c2ccccc2CNCCc2cccs2)CC1 | IA (Melanocortin receptor 4 [4]): < 3%
1300 | 4.5 | CC(C)OC(=O)N[C@H](Cc1ccc(Cl)cc1Cl)C(=O)N1CCN(c2ccccc2CNCCc2cccs2)CC1 | inhibition [2]: 9%; Ki (Melanocortin receptor 5): 680 nM
– | 2300 | O=C(N[C@H](Cc1c[nH]c2ccccc12)C(=O)N1CCN(c2ccccc2CNCCc2cccs2)CC1)OCc1ccccc1 | –
– | – | NCCC(=O)N[C@H](Cc1ccc(Cl)cc1Cl)C(=O)N1CCN(c2ccccc2CNCCc2cccs2)CC1 | IA (Melanocortin receptor 4 [1]): < 3%
